Measurements collected from several papers.
Each line is one published result; the experiments were not run side by side.
KIT autoinhibited: Mast/stem cell growth factor receptor Kit, autoinhibited (KIT, Homo sapiens, UniProt P10721)
KIT V559D/V654A: Mast/stem cell growth factor receptor Kit (KIT, Homo sapiens, UniProt P10721, V559D/V654A)
KIT L576P: Mast/stem cell growth factor receptor Kit (KIT, Homo sapiens, UniProt P10721, L576P)
KIT: Mast/stem cell growth factor receptor Kit (KIT, Homo sapiens, UniProt P10721)
KIT V559D: Mast/stem cell growth factor receptor Kit (KIT, Homo sapiens, UniProt P10721, V559D)
KIT D816H: Mast/stem cell growth factor receptor Kit (KIT, Homo sapiens, UniProt P10721, D816H)
KIT D816V: Mast/stem cell growth factor receptor Kit (KIT, Homo sapiens, UniProt P10721, D816V)

C[C@@H](c1ccc(-n2cnc3c(N)ncnc32)cc1)N1CCc2nn(C)c(Cc3ccccc3)c2C1=O  remaining binding (KIT autoinhibited; binding; competition with immobilised ligand; 0.1 µM): 97%
O=C(c1ccc(Nc2nccc(-c3cc4ccccc4s3)n2)cc1)N1CCC(N2CCCC2)CC1  remaining binding (KIT V559D/V654A; binding; competition with immobilised ligand; 1 µM): 63%
O=C(Nc1cccnn1)N1CCC(=Cc2cccc(Oc3ccc(C(F)(F)F)cn3)c2)CC1  remaining binding (KIT L576P; binding; competition with immobilised ligand; 1 µM): 0%
CN(C)c1ncc(F)c(-c2cnn3ncccc23)n1  remaining binding (KIT; binding; 1 µM): 100%
CNC(=O)Nc1ccc2c(c1)CC[C@@]21OC(=O)N(CC(=O)N(Cc2ccc(F)cc2)[C@@H](C)C(F)(F)F)C1=O  remaining binding (KIT V559D; cell-free assay; competition with immobilised ligand; 1 µM): 100%
O=C(NCCCN1CCOCC1)c1ccc(Nc2ncc(Cl)c(-c3ccc(Cl)s3)n2)cc1  remaining binding (KIT D816H; binding; competition with immobilised ligand; 1 µM): 22%
CO[C@H]1CC[C@H](CNc2ccc(S(=O)(=O)NC(=O)c3ccc(N4CCN(CC5=C(c6ccc(Cl)cc6)CC(C)(C)CC5)CC4)cc3Oc3cnc4[nH]ccc4c3)cc2[N+](=O)[O-])CC1  remaining binding (KIT D816V; cell-free assay; competition with immobilised ligand; 1 µM): 100%
COc1cnc(Nc2cccc(S(N)(=O)=O)c2)nc1N1CCN(c2ccccc2)C(=O)C1  remaining binding (KIT V559D; binding; competition with immobilised ligand; 1 µM): 98%
C[C@H](c1ccnc(Nc2nc3ccc(-c4cc(N(C)C)ncn4)cc3[nH]2)c1)N1CCN(C(=O)CC(F)(F)F)CC1  remaining binding (KIT V559D/V654A; cell-free assay; competition with immobilised ligand; 0.1 µM): 100%
CC1CCCN1c1nccc(-c2cnn3ncccc23)n1 (stereo not drawn)  remaining binding (KIT D816V; binding; 1 µM): 100%
COc1ncc2cc3ccccc3nc2c1C#N  remaining binding (KIT; cell-free assay; competition with immobilised ligand; 5 µM): 92%
O=C(NCCCN1CCOCC1)c1ccc(Nc2nccc(-c3cc4ccccc4s3)n2)cc1  remaining binding (KIT autoinhibited; binding; competition with immobilised ligand; 1 µM): 76%
CN1CCN(c2ccc(Nc3nccc(-c4ccccc4)n3)cc2C(F)(F)F)CC1  remaining binding (Mast/stem cell growth factor receptor Kit (KIT, Homo sapiens, UniProt P10721, A829P); binding; 10 µM): 20%
c1cnn2ncc(-c3ccnc(N4CCC45COC5)n3)c2c1  remaining binding (KIT L576P; binding; 1 µM): 70%
Cc1c(NC(=O)c2cc(C(N)=O)nc3cc(F)ccc23)c(C(F)(F)F)nn1Cc1ccc(C(C)(C)C)cc1  remaining binding (KIT L576P; cell-free assay; competition with immobilised ligand; 1 µM): 95%
N[C@H]1CCN(c2nccc(-c3cnn4ncccc34)n2)C1  remaining binding (KIT D816H; binding; 1 µM): 64%
O=C(NCC1CCOCC1)c1n[nH]cc1NC(=O)c1c(F)cccc1F  remaining binding (KIT V559D/V654A; binding; competition with immobilised ligand; 1 µM): 90%
CC1=C(C#N)[C@@H](c2ccc3[nH]nc(C)c3c2)C(C#N)=C(c2ccc(Cl)cc2)N1  remaining binding (KIT; cell-free assay; competition with immobilised ligand; 1 µM): 95.4%
F[C@@H]1CCN(c2nccc(-c3cnn4ncccc34)n2)C1  remaining binding (KIT D816H; binding; 1 µM): 85%
N#Cc1ccc(Nc2ccc3[nH]c(=O)[nH]c3c2)c(Cl)c1  remaining binding (KIT D816V; cell-free assay; competition with immobilised ligand; 1 µM): 88%
C[C@H]1CCN(c2nccc(-c3cnn4ncccc34)n2)C1  remaining binding (KIT D816H; binding; 1 µM): 84%
